Reference: ChEMBL document CHEMBL2203175, “Discovery and optimization of sulfonyl acrylonitriles as selective, covalent inhibitors of protein phosphatase methylesterase-1” (J Med Chem, 2011)
Activity calls are given as the source filed them. No cut-off for these calls is given here.

Columns and labels:
[1] = molecular target: Lysosomal Pro-X carboxypeptidase (Homo sapiens) (UniProt P42785); experiment: Inhibition of PRCP binding to FP-biotin in[12C][14N]-lysine, arginine and [13C6][15N2]-lysine, arginine labeled HEK293T cells at 20 uM after 1 hr by isotopic activity-based protein profiling-MudPIT assay; format: cell-based; conditions: HEK-293T
Method in brief: (§1)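 SILAC HEK 293T: light cells (12C14N-Lys/Arg) treated with compound, heavy cells (13C6 15N2-Lys/Arg) with DMSO, 1 h at 37 °C. Proteomes were mixed 1:1 (0.5 mg each) and labeled with FP-biotin (5 μM, 1 h, 25 °C), then streptavidin-enriched, digested on bead with trypsin, and run by MudPIT. Light/heavy ratios were normalized to a DMSO/DMSO control. Only SHs with ≥2 quantifiable peptides were kept; mean ± SEM across peptides.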

[2] = molecular target: Lysosomal thioesterase PPT2 (Homo sapiens) (UniProt Q9UMR5); experiment: Inhibition of PPT2 binding to FP-biotin in [12C][14N]-lysine, arginine and [13C6][15N2]-lysine, arginine labeled HEK293T cells at 20 uM after 1 hr by isotopic activity-based protein profiling-MudPIT assay; format: cell-based; conditions: HEK-293T; method in brief: as §1
Lysosomal thioesterase PPT2 (Homo sapiens), sequence (Q9UMR5 whole entry): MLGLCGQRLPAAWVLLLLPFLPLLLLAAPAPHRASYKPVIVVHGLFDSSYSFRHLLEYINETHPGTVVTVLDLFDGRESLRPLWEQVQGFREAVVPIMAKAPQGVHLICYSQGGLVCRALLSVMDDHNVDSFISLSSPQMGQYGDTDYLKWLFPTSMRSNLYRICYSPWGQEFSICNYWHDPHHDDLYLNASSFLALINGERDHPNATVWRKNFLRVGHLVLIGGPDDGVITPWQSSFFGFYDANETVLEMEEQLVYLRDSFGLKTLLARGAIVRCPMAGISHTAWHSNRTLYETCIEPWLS

[3] = molecular target: sn-1-specific diacylglycerol lipase ABHD11 (Homo sapiens) (UniProt Q8NFV4); experiment: Inhibition of ABHD11 binding to FP-biotin in [12C][14N]-lysine, arginine and [13C6][15N2]-lysine, arginine labeled HEK293T cells at 20 uM after 1 hr by isotopic activity-based protein profiling-MudPIT assay; format: cell-based; conditions: HEK-293T; method in brief: as §1
sn-1-specific diacylglycerol lipase ABHD11 (Homo sapiens), sequence (Q8NFV4 whole entry): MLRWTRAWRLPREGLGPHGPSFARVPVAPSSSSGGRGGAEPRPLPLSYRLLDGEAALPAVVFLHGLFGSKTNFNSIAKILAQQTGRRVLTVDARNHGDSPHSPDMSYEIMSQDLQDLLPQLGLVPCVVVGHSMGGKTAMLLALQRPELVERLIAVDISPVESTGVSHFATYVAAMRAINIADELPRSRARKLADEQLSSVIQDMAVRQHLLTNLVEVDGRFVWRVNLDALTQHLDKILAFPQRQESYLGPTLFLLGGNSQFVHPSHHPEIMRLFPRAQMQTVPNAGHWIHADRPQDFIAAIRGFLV

[4] = molecular target: Acylamino-acid-releasing enzyme (Homo sapiens) (UniProt P13798); experiment: Inhibition of APEH binding to FP-biotin in [12C][14N]-lysine, arginine and [13C6][15N2]-lysine, arginine labeled HEK293T cells at 20 uM after 1 hr by isotopic activity-based protein profiling-MudPIT assay; format: cell-based; conditions: HEK-293T; method in brief: as §1
Acylamino-acid-releasing enzyme (Homo sapiens), sequence (P13798 whole entry): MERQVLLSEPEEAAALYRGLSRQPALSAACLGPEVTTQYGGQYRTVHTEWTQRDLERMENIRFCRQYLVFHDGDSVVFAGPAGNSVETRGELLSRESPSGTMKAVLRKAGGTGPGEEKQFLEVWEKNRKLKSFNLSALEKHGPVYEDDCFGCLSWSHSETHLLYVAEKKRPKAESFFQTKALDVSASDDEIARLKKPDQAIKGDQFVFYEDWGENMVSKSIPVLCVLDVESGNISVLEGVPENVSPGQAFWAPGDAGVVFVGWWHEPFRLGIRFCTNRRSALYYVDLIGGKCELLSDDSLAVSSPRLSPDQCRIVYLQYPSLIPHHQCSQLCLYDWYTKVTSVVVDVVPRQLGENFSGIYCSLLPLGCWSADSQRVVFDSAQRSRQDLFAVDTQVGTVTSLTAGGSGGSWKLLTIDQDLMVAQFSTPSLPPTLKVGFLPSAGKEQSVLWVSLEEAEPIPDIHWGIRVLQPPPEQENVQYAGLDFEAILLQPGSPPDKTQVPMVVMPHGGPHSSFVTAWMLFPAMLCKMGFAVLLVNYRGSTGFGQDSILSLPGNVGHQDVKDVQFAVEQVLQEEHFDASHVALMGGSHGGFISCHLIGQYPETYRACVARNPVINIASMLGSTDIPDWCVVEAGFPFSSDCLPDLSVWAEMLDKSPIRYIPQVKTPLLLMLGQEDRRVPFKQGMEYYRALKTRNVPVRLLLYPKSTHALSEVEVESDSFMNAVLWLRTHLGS

[5] = molecular target: Platelet-activating factor acetylhydrolase IB subunit alpha1 (Homo sapiens) (UniProt Q15102); experiment: Inhibition of PAFAH1B3 binding to FP-biotin in [12C][14N]-lysine, arginine and [13C6][15N2]-lysine, arginine labeled HEK293T cells at 20 uM after 1 hr by isotopic activity-based protein profiling-MudPIT assay; format: cell-based; conditions: HEK-293T; method in brief: as §1
Platelet-activating factor acetylhydrolase IB subunit alpha1 (Homo sapiens), sequence (Q15102 whole entry): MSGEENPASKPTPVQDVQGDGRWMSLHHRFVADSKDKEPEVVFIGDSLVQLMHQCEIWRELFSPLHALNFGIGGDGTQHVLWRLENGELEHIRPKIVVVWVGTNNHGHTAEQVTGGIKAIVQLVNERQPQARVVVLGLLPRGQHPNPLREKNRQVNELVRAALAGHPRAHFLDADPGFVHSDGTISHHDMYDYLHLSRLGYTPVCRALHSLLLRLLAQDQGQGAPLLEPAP

[6] = molecular target: T1, Protein phosphatase methylesterase 1 (Homo sapiens) (UniProt Q9Y570); conditions: HEK-293T, 20 uM
T1 sequence (whole entry): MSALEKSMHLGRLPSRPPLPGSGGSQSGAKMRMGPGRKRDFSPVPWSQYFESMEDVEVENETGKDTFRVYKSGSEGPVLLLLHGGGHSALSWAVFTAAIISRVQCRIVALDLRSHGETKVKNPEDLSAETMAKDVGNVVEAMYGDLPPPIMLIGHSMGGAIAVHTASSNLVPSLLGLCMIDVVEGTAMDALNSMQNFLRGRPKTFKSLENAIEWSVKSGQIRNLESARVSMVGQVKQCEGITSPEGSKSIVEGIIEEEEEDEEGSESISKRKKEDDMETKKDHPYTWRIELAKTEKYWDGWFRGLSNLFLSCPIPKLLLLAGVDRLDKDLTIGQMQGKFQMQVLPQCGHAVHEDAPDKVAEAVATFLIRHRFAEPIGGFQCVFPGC

[7] = molecular target: Acyl-coenzyme A thioesterase 1 (Homo sapiens) (UniProt Q86TX2); experiment: Inhibition of ACOT1 binding to FP-biotin in [12C][14N]-lysine, arginine and [13C6][15N2]-lysine, arginine labeled HEK293T cells at 20 uM after 1 hr by isotopic activity-based protein profiling-MudPIT assay; format: cell-based; conditions: HEK-293T; method in brief: as §1
Acyl-coenzyme A thioesterase 1 (Homo sapiens), sequence (Q86TX2 whole entry): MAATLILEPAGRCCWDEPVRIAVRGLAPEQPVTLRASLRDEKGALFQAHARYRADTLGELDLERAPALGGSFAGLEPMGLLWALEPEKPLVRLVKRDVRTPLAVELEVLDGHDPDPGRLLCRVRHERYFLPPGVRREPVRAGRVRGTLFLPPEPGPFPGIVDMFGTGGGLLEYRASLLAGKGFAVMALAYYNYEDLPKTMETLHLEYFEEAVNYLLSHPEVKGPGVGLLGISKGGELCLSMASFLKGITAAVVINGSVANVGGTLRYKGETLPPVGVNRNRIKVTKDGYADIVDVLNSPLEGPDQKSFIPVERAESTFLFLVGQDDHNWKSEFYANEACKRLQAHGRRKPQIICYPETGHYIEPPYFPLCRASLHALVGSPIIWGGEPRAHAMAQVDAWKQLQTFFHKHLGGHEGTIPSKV

[8] = molecular target: T1, Protein phosphatase methylesterase 1 (Homo sapiens); experiment: Inhibition of PME1 overexpressed in HEK293T cells assessed as reduction in demethylated PP2A level at 20 uM after 1 hr by Western blot analysis relative to control; format: cell-based; conditions: HEK-293T
Method in brief: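 HEK 293T cells, either stably overexpressing PME-1 or untransfected, treated in medium for 1 h at 37 °C. Total cell extract (2 mg/mL) run on reducing SDS-PAGE (10%) and blotted with demethylated-specific (4b7), methylated-specific (2A10) and total PP2A antibodies, imaged by infrared fluorescence. Mean ± SEM, n = 3, compared against DMSO-treated cells.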

[9] = molecular target: Platelet-activating factor acetylhydrolase IB subunit alpha2 (Homo sapiens) (UniProt P68402); experiment: Inhibition of PAFAH1B2 binding to FP-biotin in [12C][14N]-lysine, arginine and [13C6][15N2]-lysine, arginine labeled HEK293T cells at 20 uM after 1 hr by isotopic activity-based protein profiling-MudPIT assay; format: cell-based; conditions: HEK-293T; method in brief: as §1
Platelet-activating factor acetylhydrolase IB subunit alpha2 (Homo sapiens), sequence (P68402 whole entry): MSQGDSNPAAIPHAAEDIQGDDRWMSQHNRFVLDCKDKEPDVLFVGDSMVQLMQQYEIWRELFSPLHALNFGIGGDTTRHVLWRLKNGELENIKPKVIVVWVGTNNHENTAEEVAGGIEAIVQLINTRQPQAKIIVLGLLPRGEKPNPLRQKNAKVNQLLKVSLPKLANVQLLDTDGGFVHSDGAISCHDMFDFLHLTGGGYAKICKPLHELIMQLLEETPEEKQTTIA

[10] = molecular target: Cytosolic phospholipase A2 (Homo sapiens) (UniProt P47712); experiment: Inhibition of PLA2G4A binding to FP-biotin in [12C][14N]-lysine, arginine and [13C6][15N2]-lysine, arginine labeled HEK293T cells at 20 uM after 1 hr by isotopic activity-based protein profiling-MudPIT assay; format: cell-based; conditions: HEK-293T; method in brief: as §1
Cytosolic phospholipase A2 (Homo sapiens), sequence (P47712 whole entry): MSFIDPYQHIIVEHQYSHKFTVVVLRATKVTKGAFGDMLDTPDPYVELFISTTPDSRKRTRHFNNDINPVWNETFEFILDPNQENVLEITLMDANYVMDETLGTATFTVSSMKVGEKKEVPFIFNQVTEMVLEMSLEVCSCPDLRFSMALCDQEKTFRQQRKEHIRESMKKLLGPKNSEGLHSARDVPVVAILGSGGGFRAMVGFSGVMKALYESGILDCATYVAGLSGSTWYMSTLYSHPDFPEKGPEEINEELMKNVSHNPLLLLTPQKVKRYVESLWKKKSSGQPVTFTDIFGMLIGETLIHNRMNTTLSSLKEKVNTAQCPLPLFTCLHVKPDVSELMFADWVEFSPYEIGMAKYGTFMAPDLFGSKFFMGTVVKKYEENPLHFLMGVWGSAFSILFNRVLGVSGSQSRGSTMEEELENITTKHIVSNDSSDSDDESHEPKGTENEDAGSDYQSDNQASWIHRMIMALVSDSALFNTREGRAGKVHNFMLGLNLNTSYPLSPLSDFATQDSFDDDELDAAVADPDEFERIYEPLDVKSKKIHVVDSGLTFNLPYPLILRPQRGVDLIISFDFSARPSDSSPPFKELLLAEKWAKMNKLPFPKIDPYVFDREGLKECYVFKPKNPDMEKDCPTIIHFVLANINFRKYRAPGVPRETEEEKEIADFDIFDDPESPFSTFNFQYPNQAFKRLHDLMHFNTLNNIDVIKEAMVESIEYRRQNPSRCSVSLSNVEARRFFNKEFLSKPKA

[11] = molecular target: Dipeptidyl peptidase 8 (Homo sapiens) (UniProt Q6V1X1); experiment: Inhibition of DPP8 binding to FP-biotin in [12C][14N]-lysine, arginine and [13C6][15N2]-lysine, arginine labeled HEK293T cells at 20 uM after 1 hr by isotopic activity-based protein profiling-MudPIT assay; format: cell-based; conditions: HEK-293T; method in brief: as §1
Dipeptidyl peptidase 8 (Homo sapiens), sequence (Q6V1X1 whole entry, looked up): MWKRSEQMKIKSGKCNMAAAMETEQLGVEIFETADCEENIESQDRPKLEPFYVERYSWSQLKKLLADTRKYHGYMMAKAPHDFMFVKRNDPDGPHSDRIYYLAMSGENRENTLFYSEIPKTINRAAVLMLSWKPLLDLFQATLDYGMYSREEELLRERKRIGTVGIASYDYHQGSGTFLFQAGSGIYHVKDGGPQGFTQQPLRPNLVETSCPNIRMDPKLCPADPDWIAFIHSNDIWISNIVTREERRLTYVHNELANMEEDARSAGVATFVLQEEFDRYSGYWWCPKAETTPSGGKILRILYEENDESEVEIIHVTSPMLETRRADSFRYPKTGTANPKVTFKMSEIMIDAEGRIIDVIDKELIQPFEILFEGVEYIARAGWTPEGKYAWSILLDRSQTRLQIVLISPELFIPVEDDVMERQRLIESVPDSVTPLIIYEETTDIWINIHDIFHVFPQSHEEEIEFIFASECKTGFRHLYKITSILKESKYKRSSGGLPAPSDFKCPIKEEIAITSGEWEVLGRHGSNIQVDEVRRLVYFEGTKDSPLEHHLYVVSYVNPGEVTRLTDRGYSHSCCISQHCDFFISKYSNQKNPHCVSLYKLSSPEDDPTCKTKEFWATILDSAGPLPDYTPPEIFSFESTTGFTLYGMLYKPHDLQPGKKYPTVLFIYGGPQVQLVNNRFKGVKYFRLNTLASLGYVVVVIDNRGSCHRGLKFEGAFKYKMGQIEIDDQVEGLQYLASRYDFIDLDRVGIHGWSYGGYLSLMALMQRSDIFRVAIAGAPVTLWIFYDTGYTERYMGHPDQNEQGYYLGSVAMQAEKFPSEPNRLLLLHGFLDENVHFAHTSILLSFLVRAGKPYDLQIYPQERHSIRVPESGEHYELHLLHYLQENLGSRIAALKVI

[12] = molecular target: Lysophospholipase-like protein 1 (Homo sapiens) (UniProt Q5VWZ2); experiment: Inhibition of LYPLAL1 binding to FP-biotin in [12C][14N]-lysine, arginine and [13C6][15N2]-lysine, arginine labeled HEK293T cells at 20 uM after 1 hr by isotopic activity-based protein profiling-MudPIT assay; format: cell-based; conditions: HEK-293T; method in brief: as §1
Lysophospholipase-like protein 1 (Homo sapiens), sequence (Q5VWZ2 whole entry): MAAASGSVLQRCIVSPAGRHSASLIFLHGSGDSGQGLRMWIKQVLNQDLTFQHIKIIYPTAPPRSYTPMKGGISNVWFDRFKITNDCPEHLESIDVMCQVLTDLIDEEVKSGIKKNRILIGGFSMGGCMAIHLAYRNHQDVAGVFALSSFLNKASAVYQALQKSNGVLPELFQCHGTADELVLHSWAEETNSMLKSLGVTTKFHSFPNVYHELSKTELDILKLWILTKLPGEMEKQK

[13] = molecular target: Acyl-protein thioesterase 1 (Homo sapiens) (UniProt O75608); experiment: Inhibition of LYPLA1 binding to FP-biotin in [12C][14N]-lysine, arginine and [13C6][15N2]-lysine, arginine labeled HEK293T cells at 20 uM after 1 hr by isotopic activity-based protein profiling-MudPIT assay; format: cell-based; conditions: HEK-293T; method in brief: as §1
Acyl-protein thioesterase 1 (Homo sapiens), sequence (O75608 whole entry): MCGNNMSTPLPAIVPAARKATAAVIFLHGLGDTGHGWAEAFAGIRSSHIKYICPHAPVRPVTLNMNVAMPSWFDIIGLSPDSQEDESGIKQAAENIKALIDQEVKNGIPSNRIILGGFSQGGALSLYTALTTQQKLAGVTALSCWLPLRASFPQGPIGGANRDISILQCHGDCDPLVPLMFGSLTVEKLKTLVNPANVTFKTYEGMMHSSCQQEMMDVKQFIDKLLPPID

HEK-293T = experiment: Effect on chloroacetamide-Rh labeled soluble proteome in HEK293T cells at 100 uM incubated for 1 hr before protein labeling measured after 1 hr relative to control; format: cell-based; conditions: Homo sapiens
Method in brief: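 HEK 293T cells (DMEM, 10% FBS, 37 °C, 5% CO2) given compound in medium for 1 h at 37 °C, washed, scraped, sonicated in PBS pH 7.5. Soluble fraction diluted to 1 mg/mL protein in PBS, labeled with CA-rhodamine or SE-rhodamine (5 μM, 1 h, 25 °C), run on reducing SDS-PAGE (10%), and band intensities read by in-gel fluorescence against DMSO-treated samples.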

[14] = molecular target: S-formylglutathione hydrolase (Homo sapiens) (UniProt P10768); experiment: Inhibition of ESD binding to FP-biotin in [12C][14N]-lysine, arginine and [13C6][15N2]-lysine, arginine labeled HEK293T cells at 20 uM after 1 hr by isotopic activity-based protein profiling-MudPIT assay; format: cell-based; conditions: HEK-293T; method in brief: as §1
S-formylglutathione hydrolase (Homo sapiens), sequence (P10768 whole entry): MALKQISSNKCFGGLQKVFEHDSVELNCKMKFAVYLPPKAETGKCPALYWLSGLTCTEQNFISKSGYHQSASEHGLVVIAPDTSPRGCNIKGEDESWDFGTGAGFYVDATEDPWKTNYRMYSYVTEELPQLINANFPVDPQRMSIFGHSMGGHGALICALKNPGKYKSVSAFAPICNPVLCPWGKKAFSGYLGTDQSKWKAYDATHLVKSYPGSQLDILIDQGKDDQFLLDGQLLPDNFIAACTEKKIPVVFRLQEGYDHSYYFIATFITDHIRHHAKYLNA

inhibition [1]: inactive | inhibition [2]: inactive | inhibition [3]: inactive | inhibition [4]: inactive | inhibition [5]: inactive | inhibition [6]: Active | inhibition [7]: inactive | inhibition [8]: 80% | inhibition [9]: inactive | inhibition [10]: inactive | inhibition [11]: inactive | inhibition [12]: inactive | inhibition [13]: inactive | inhibition [14]: inactive
SMILES: N#C/C(=C\c1cccn1S(=O)(=O)c1cccc([N+](=O)[O-])c1)S(=O)(=O)c1ccc(F)cc1
Activity (HEK-293T): inactive
